This is an account of results in ChEMBL document CHEMBL5346886 (Eur J Med Chem, 2023).

SMILES strings stand for the structures. Activity calls are given as the source filed them. The rule behind the calls is not given here.

For data set [1], the system named is Murine hepatitis virus. Put plainly: Antiviral activity against murine hepatitis virus-A59 infected in BALB/c mouse assessed as reduction in IFN-beta production in lungs at 200 mg/kg, po administered once daily one hour post infection and measured after 3 days by ELISA analysis. Type of data set: functional, organism-based. To be noted: time 3.0 day. A digest of the protocol:
(§1)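 MHV-A59 was inoculated intranasally into male BALB/c mice (30 μL, TCID50 = 10−7.125/100 μL), with oral dosing once daily from 1 hpi for four days. At 3 dpi, 0.1 g lung or liver from 4 mice per group was homogenized in 0.9 mL water at 4 °C and centrifuged. Supernatant IFN-β was read by ELISA; TNF-α, IFN-γ, IL-1β, IL-6 and CXCL10 by multi-analyte kit, with OD 450 nm against standards.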

Data set [2] concerns Murine hepatitis virus. In words: Antiviral activity against murine hepatitis virus-A59 infected in po dosed BALB/c mouse assessed as inhibition of viral replication in liver administered once daily one hour post infection and measured after 3 days by qRT-PCR analysis. It is filed as functional, organism-based. To be noted: dose 10-200 mg/kg, time 3.0 day. In outline:
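SPF male BALB/c mice aged 3–4 weeks were put under isoflurane and inoculated intranasally with 30 μL MHV-A59 (TCID50 = 10−7.125/100 μL) in PBS. Oral dosing once daily in 15% Cremophor EL/82.5% PBS/2.5% DMSO started at 1 hpi and ran for four days; groups had 12 mice. At 3 dpi, 4 mice per group were killed and lung and liver M-gene copies measured by qRT-PCR.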
On the technique in general: Real-time PCR tracks product formation cycle by cycle.

The subject of data set [3] is Murine hepatitis virus. Put plainly: Antiviral activity against murine hepatitis virus-A59 infected in BALB/c mouse assessed as reduction in IL-1beta production in liver at 10 to 100 mg/kg, po administered once daily one hour post infection and measured after 3 days by ELISA analysis. It is filed as functional, organism-based. To be noted: dose 10-100 mg/kg, time 3.0 day. In outline: as §1
(In general: ELISA stands for enzyme-linked immunosorbent assay.)

Data set [4] in a line: Drug distribution in BALB/c mouse liver assessed as hydrolyzed GS-441524 metabolite at 200 mg/kg, po administered as single dose and measured after 1 hrs by LC-MS/MS analysis. It is filed as ADME, organism-based. The conditions noted are these: in vivo.
For data set [5], the system named is Murine hepatitis virus. In words: Potency index, ratio of GS-441524 EC50 to test compound EC50 for antiviral activity against Murine hepatitis virus-A59 infected in mouse L929 cells assessed as reduction in viral copy pre-infected with cell for 1 hrs followed by compound addition and measured after 48 hrs by RT-qPCR analysis. Type of data set: functional.
For data set [6], the system named is Murine hepatitis virus. In words: Antiviral activity against murine hepatitis virus-A59 infected in BALB/c mouse assessed as reduction in mortality at 10 to 200 mg/kg, po administered once daily one hour post infection and measured after 23 days. It is filed as functional, organism-based. The conditions noted are these: dose 10-200 mg/kg, time 23.0 day. In outline:
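After intranasal MHV-A59 inoculation (30 μL, TCID50 = 10−7.125/100 μL), 3–4-week-old male BALB/c mice received oral drug or vehicle once daily from 1 hpi for four days, 12 per group. The remaining mice were monitored daily for body weight, clinical signs and death until 23 dpi; survival curves were plotted.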

`CC(C)Cc1ccc(C(C)C(=O)OC[C@H]2O[C@@](C#N)(c3ccc4c(N)ncnn34)[C@H](O)[C@@H]2O)cc1` (stereo partly specified): the result in data set [1], in data set [3] and in data set [6] was Active. For the same compound, the Activity entry in data set [2] is “Dose-Dependent Effect”. Besides, the Drug uptake result in data set [4] is given as “Active”. Besides, the “Ratio EC50” value in data set [5] is 8.
